Activity calls are given as the source filed them. The rule behind the calls is not given here.
Experiments:
MCF7 = test: Antiproliferative activity against human MCF7 cells after 72 hrs by MTT assay; format: functional, cell-based; conditions: MCF7, 72 h
How it was run: (§1)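 Cells seeded 3,000/well, after 24 h medium replaced with compound at 64, 32, 16, 8, 4, 2, 1, 0.5 µM; 72 h exposure, MTT read-out at 570 nm; IC50 given as mean ± SD.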

MGC-803 = test: Antiproliferative activity against human MGC803 cells after 72 hrs by MTT assay; format: functional, cell-based; conditions: MGC-803, 72 h; how it was run: as §1
DU-145 [1] = test: Antiproliferative activity against human DU145 cells after 72 hrs by MTT assay; format: functional, cell-based; conditions: DU-145, 72 h; how it was run: as §1
PC-3 = test: Antiproliferative activity against human PC3 cells after 72 hrs by MTT assay; format: functional, cell-based; conditions: PC-3, 72 h; how it was run: as §1
DU-145 [2] = test: Inhibition of colony formation in human DU145 cells after 21 days by crystal violet staining-based assay; format: functional, cell-based
How it was run: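 DU145 seeded 4000/well, grown 4 days, then medium with compound at various concentrations for 21 days; PBS washed, fixed in 4% paraformaldehyde, stained with 0.1% crystal violet; colonies (>10 cells) counted; inhibition = (1 − treated/control colonies) × 100%.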

DU-145 [3] = test: Growth inhibition of human DU145 cells at 5 uM after 24 to 48 hrs by MTT assay; format: functional, cell-based
How it was run: (§2)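 DU145 growth inhibition measured by MTT; time course at 24, 48 and 72 h; combination arm used recombinant TRAIL at 100 ng/mL together with compound (2.5 or 5.0 µM); mean ± SD, experiment repeated three times, Student's t test.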

DU-145 [4] = test: Growth inhibition of human DU145 cells at 5 uM by MTT assay; format: functional, cell-based; conditions: TDE = time-dependent effect; how it was run: as §2
DU-145 [5] = test: Growth inhibition of human DU145 cells at 5 uM after 72 hrs in presence of TRAIL by MTT assay relative to control; format: functional; conditions: DU-145, 72 h, read-out: GI; how it was run: as §2
DU-145 [6] = test: Induction of apoptosis in human DU145 cells assessed as cell rounding at 10 uM after 24 hrs by Hoechst 33258 staining-based fluorescence microscopic analysis; format: functional
How it was run: (§3)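 DU145 seeded 1×10^5/well, adhered overnight, treated 24 h with compound alone or combined with TRAIL; stained with Hoechst 33258 for 30 min in the dark; nuclear morphology examined by fluorescence microscopy.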

DU-145 [7] = test: Induction of apoptosis in human DU145 cells assessed as cell rounding at 10 uM after 24 hrs in presence of TRAIL by Hoechst 33258 staining-based fluorescence microscopic analysis; format: functional; how it was run: as §3
DU-145 [8] = test: Induction of apoptosis in human DU145 cells assessed as chromatin shrinkage at 10 uM after 24 hrs by Hoechst 33258 staining-based fluorescence microscopic analysis; format: functional, cell-based; how it was run: as §3
DU-145 [9] = test: Induction of apoptosis in human DU145 cells assessed as chromatin shrinkage at 10 uM after 24 hrs in presence of TRAIL by Hoechst 33258 staining-based fluorescence microscopic analysis; format: functional, cell-based; how it was run: as §3
DU-145 [10] = test: Induction of apoptosis in human DU145 cells assessed as formation of apoptotic bodies at 10 uM after 24 hrs by Hoechst 33258 staining-based fluorescence microscopic analysis; format: functional, cell-based; how it was run: as §3
DU-145 [11] = test: Induction of apoptosis in human DU145 cells assessed as formation of apoptotic bodies at 10 uM after 24 hrs in presence of TRAIL by Hoechst 33258 staining-based fluorescence microscopic analysis; format: functional, cell-based; how it was run: as §3
DU-145 [12] = test: Induction of apoptosis in human DU145 cells assessed as viable cells at 10 uM after 24 hrs by Annexin V-FITC/propidium iodide staining-based high content screening assay (reference value: 97.9%); format: functional; conditions: DU-145, 24 h, read-out: Activity
How it was run: (§4)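 DU145 seeded 3×10^5/well, grown 24 h, treated 24 h with compound alone or plus TRAIL; harvested, stained with Annexin V-FITC/PI per kit protocol, quantified by high content screening; mean ± SD of three experiments.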

DU-145 [13] = test: Induction of apoptosis in human DU145 cells assessed as early apoptotic cells at 10 uM after 24 hrs by Annexin V-FITC/propidium iodide staining-based high content screening assay (reference value: 0.3%); format: functional; how it was run: as §4
DU-145 [14] = test: Induction of apoptosis in human DU145 cells assessed as late apoptotic cells at 10 uM after 24 hrs by Annexin V-FITC/propidium iodide staining-based high content screening assay (reference value: 0.2%); format: functional; how it was run: as §4
DU-145 [15] = test: Induction of apoptosis in human DU145 cells assessed as necrotic cells at 10 uM after 24 hrs by Annexin V-FITC/propidium iodide staining-based high content screening assay (reference value: 1.6%); format: functional; how it was run: as §4
DU-145 [16] = test: Induction of apoptosis in human DU145 cells assessed as viable cells at 10 uM after 24 hrs in presence of TRAIL by Annexin V-FITC/propidium iodide staining-based high content screening assay (reference value: 97.9%); format: functional; conditions: DU-145, 24 h, read-out: Activity; how it was run: as §4
DU-145 [17] = test: Induction of apoptosis in human DU145 cells assessed as early apoptotic cells at 10 uM after 24 hrs in presence of TRAIL by Annexin V-FITC/propidium iodide staining-based high content screening assay (reference value: 0.3%); format: functional; how it was run: as §4
DU-145 [18] = test: Induction of apoptosis in human DU145 cells assessed as late apoptotic cells at 10 uM after 24 hrs in presence of TRAIL by Annexin V-FITC/propidium iodide staining-based high content screening assay (reference value: 0.2%); format: functional; how it was run: as §4
DU-145 [19] = test: Induction of apoptosis in human DU145 cells assessed as necrotic cells at 10 uM after 24 hrs in presence of TRAIL by Annexin V-FITC/propidium iodide staining-based high content screening assay (reference value: 1.6%); format: functional; how it was run: as §4
DU-145 [20] = test: Induction of apoptosis in human DU145 cells assessed as increase in caspase-3/7 activity at 10 to 50 uM after 24 hrs by Caspase-Glo 3/7 assay; format: functional, cell-based
How it was run: (§5)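 DU145 treated 24 h with compound alone or with TRAIL (100 ng/mL); caspase-3/7 activity measured by Caspase-Glo 3/7 luminescent protocol relative to untreated control; three independent experiments, mean ± SD, Student's t test.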

DU-145 [21] = test: Induction of apoptosis in human DU145 cells assessed as increase in caspase-3/7 activity at 10 uM after 24 hrs in presence of TRAIL by Caspase-Glo 3/7 assay relative to control; format: functional; how it was run: as §5

SMILES	IC50 (MCF7) [µM]	IC50 (MGC-803) [µM]	IC50 (DU-145 [1]) [µM]	IC50 (PC-3) [µM]	other results
CC(C)c1ccc(NCC(=O)N[C@H]2CCOC2=O)cc1	> 64	> 64	> 64	> 64	–
CCCCCCCCCC(=O)CC(=O)N[C@H]1CCOC1=O	26.2	29.5	19.3	22.5	inhibition (DU-145 [2]): Dose-dependent effect; Activity (DU-145 [3]): Active; growth inhibition (GI) (DU-145 [4]): Tde; inhibition of growth at 5 µM (DU-145 [5]): 20%; Activity (DU-145 [6]): Active; Activity (DU-145 [7]): Active; Activity (DU-145 [8]): Active; Activity (DU-145 [9]): Active; Activity (DU-145 [10]): Active; Activity (DU-145 [11]): Active; viability at 10 µM (DU-145 [12]): 89.2%; Activity (DU-145 [13]): 9.2%; Activity (DU-145 [14]): 1.1%; Activity (DU-145 [15]): 0.5%; viability at 10 µM (DU-145 [16]): 77.9%; Activity (DU-145 [17]): 12.2%; Activity (DU-145 [18]): 9.7%; Activity (DU-145 [19]): 0.2%; Activity (DU-145 [20]): Active; fold change (FC) (DU-145 [21]): 2
O=C1OCC[C@@H]1NC(=S)SCCOc1ccc(Cl)cc1	50.5	51.1	> 64	> 64	–
CCCCCCCCCCSC(=S)N[C@H]1CCOC1=O	> 64	> 64	> 64	> 64	–
CC(C)(C)c1ccc(/C=C/C(=O)c2ccc(OCC(=O)N[C@H]3CCOC3=O)cc2)cc1	16.4	17.2	6.57	10.6	–
O=C(COc1ccc(C(=O)/C=C/c2ccc(F)c(F)c2)cc1)N[C@H]1CCOC1=O	> 64	> 64	19.8	21.9	–
O=C(COc1ccc(C(=O)/C=C/c2cccc(Br)c2)cc1)N[C@H]1CCOC1=O	28.3	11.9	9.8	7.89	–
O=C(CNc1ccccc1)N[C@H]1CCOC1=O	> 64	> 64	> 64	> 64	–
O=C(CNc1ccccc1F)N[C@H]1CCOC1=O	> 64	> 64	> 64	> 64	–
C=CCc1ccc(OCCSC(=S)N[C@H]2CCOC2=O)c(OC)c1	> 64	27.9	> 64	> 64	–
CC(=O)c1ccc(OCCSC(=S)N[C@H]2CCOC2=O)cc1	> 64	> 64	32.6	46.9	–
CC(C)c1ccc(/C=C/C(=O)c2ccc(OCC(=O)N[C@H]3CCOC3=O)cc2)cc1	23.4	16.8	13.1	4.66	–
COc1ccccc1/C=C/C(=O)c1ccc(OCC(=O)N[C@H]2CCOC2=O)cc1	> 64	39.4	10.1	7.24	–
O=C(COc1ccc(C(=O)/C=C/c2ccccc2)cc1)N[C@H]1CCOC1=O	> 64	> 64	48.3	56.8	–
O=C1OCC[C@@H]1NC(=S)SCCOc1ccccc1Cc1ccccc1	39.5	32.3	> 64	> 64	–
O=C(COc1ccc(C(=O)/C=C/c2ccccc2Br)cc1)N[C@H]1CCOC1=O	15.2	12.2	3.54	3.26	–
O=C(CNc1ccc(Cl)cc1Cl)N[C@H]1CCOC1=O	> 64	> 64	> 64	> 64	–
O=C(CNc1cccc(Cl)c1)N[C@H]1CCOC1=O	> 64	> 64	> 64	> 64	–

SMILES	IC50 (MCF7) [µM]	IC50 (MGC-803) [µM]	IC50 (DU-145 [1]) [µM]	IC50 (PC-3) [µM]	other results
O=C(COc1ccc(C(=O)/C=C/c2ccc(F)cc2)cc1)N[C@H]1CCOC1=O	> 64	> 64	18.8	15.6	–
CCOc1ccccc1OCCSC(=S)N[C@H]1CCOC1=O	> 64	> 64	28.2	24.1	–
O=C1OCC[C@@H]1NC(=S)SCCOc1ccc([N+](=O)[O-])cc1	> 64	> 100	31	32.5	–
O=C(CNc1ccc(F)cc1)N[C@H]1CCOC1=O	> 64	> 64	> 64	> 64	–
O=C(CNc1ccc(Br)cc1)N[C@H]1CCOC1=O	> 64	> 64	> 64	> 64	–
O=C(COc1ccc(C(=O)/C=C/c2ccc(Br)cc2)cc1)N[C@H]1CCOC1=O	> 64	51	51.7	> 64	–
O=C(COc1ccc(C(=O)/C=C/c2cccc(Cl)c2)cc1)N[C@H]1CCOC1=O	20.9	29.1	3.7	4.99	–
O=C(COc1ccc(C(=O)/C=C/c2ccc(Cl)cc2Cl)cc1)N[C@H]1CCOC1=O	34.4	26.5	8.61	8.04	–
O=C(COc1ccc(C(=O)/C=C/c2cccc(F)c2)cc1)N[C@H]1CCOC1=O	> 64	> 64	17.2	23.2	–
Cc1cc(Cl)ccc1NCC(=O)N[C@H]1CCOC1=O	> 64	> 64	> 64	> 64	–
O=C1OCC[C@@H]1NC(=S)SCCOc1ccccc1[N+](=O)[O-]	> 64	47	33.4	24	–
O=C(COc1ccc(C(=O)/C=C/c2cccc([N+](=O)[O-])c2)cc1)N[C@H]1CCOC1=O	> 64	> 64	41.8	56.2	–
O=C1OCC[C@@H]1NC(=S)SCCOc1ccccc1	> 64	53.8	63.8	> 64	–
O=C(CNc1ccccc1Cl)N[C@H]1CCOC1=O	> 64	> 64	> 64	> 64	–
O=C(CNc1ccc(Cl)cc1)N[C@H]1CCOC1=O	> 64	> 64	> 64	> 64	–
Cc1ccc(C(C)C)c(OCCSC(=S)N[C@H]2CCOC2=O)c1	> 64	43.4	> 64	> 64	–
O=C1OCC[C@@H]1NC(=S)SCCOc1cccc2ccccc12	> 64	> 64	> 64	> 64	–

— ChEMBL document CHEMBL4411279, “Synthesis of new chalcone-based homoserine lactones and their antiproliferative activity evaluation” (Eur J Med Chem, 2019)
